Measured values from ChEMBL document CHEMBL4725476, “Fluorescent Probes for Ecto-5'-nucleotidase (CD73)” (ACS Med Chem Lett, 2020).
pKi: −log10 of the molar value. Activity calls are given as the source filed them. The rule behind the calls is not given here.

What was measured:
[1] = target: T1, 5'-nucleotidase (Mus musculus) (UniProt Q61503); assay: Inhibition of CD73 in C57BL/6 mouse retina incubated for 1 hr by microscopic analysis; type: tissue-based
T1 sequence (whole entry): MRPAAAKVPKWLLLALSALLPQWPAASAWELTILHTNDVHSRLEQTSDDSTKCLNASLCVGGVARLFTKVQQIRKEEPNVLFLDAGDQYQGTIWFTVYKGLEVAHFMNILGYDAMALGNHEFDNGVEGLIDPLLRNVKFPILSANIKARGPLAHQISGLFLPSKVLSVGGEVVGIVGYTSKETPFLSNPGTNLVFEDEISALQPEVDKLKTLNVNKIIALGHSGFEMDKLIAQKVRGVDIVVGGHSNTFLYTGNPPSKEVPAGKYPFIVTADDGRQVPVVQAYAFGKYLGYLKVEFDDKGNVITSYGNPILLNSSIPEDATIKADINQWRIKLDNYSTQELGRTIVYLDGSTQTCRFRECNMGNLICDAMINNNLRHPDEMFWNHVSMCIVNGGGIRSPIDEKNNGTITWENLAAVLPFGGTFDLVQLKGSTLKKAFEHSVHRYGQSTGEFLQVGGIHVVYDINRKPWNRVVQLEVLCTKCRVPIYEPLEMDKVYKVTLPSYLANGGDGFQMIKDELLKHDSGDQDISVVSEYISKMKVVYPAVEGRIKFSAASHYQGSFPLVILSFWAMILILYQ
In short: (§1)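 Eyeballs enucleated from wild-type and CD73 knockout mice (targeted gene disruption). Free-floating vibratome-cut eye sections costained with rabbit anti-rat CD73 and chicken anti-vimentin antibodies. Then incubated with fluorochrome-conjugated second-stage antibodies together with fluorescein-labeled inhibitor. Nuclei counterstained with DAPI; read by immunofluorescence microscopy.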

[2] = target: T2, 5'-nucleotidase (Homo sapiens, UniProt P21589); assay: Inhibition of recombinant human C-terminal His-tagged CD73 (27 to 549 residues) expressed in Sf9 cells using [2,8-3H]-AMP as substrate incubated for 25 mins by scintillation counting method
T2 sequence (P21589 whole entry, the tested form may be a part): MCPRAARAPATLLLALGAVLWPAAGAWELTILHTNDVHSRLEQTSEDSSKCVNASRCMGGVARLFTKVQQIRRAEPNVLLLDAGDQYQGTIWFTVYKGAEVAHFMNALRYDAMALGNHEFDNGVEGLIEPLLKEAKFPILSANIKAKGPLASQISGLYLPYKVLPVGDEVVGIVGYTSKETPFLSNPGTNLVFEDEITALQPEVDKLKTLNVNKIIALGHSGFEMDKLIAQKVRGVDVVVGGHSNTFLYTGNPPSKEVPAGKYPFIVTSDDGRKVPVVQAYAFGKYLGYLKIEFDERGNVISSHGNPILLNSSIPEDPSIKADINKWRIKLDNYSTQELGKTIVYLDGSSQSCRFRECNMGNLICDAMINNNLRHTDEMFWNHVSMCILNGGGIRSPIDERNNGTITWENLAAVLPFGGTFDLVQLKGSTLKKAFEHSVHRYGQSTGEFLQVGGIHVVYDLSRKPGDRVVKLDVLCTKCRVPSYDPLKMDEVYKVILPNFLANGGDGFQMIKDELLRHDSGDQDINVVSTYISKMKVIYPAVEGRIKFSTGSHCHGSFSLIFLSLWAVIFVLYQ
In short: (§2)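 Radiometric CD73 assay using [3H]AMP substrate. Enzyme sources: human and rat recombinant soluble CD73 from Sf9 insect cells, or membrane preparations of MDA-MB-231 cells with native CD73. After incubation, unreacted [3H]AMP precipitated with lanthanum chloride and removed by filtration. [3H]adenosine in filtrate quantified by liquid scintillation counting. Full concentration-inhibition curves; Ki from IC50 via Cheng–Prusoff. Means ± SEM of 3 separate experiments.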

[3] = target: T2, 5'-nucleotidase; assay: Inhibition of CD73 in human MDA-MB-231 cells incubated for 30 mins by anti-CD73 antibody and alexa flour 633 staining based confocal microscopy analysis; type: cell-based
In short: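 MDA-MB-231 cells grown on cover slips were stained with rabbit anti-human CD73 antibody (h5NT-1L), then incubated with Alexa Fluor 633 goat anti-rabbit IgG secondary together with the fluorescein-labelled CD73 inhibitor. Nuclei were counterstained with DAPI. Cell-surface CD73 and probe binding were imaged by confocal microscopy.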

[4] = test system: Retina; assay: Effect on C57BL/6 mouse retina with CD73-/- deficient incubated for 1 hr by microscopic analysis; type: ADME, tissue-based; in short: as §1
[5] = test system: A549; assay: Cytotoxicity against human A549 cells assessed as reduction in cell growth at 1000 nM incubated for 48 hrs by CCK8 assay; type: cell-based; conditions: a549, 48 h, 1 µM
[6] = test system: MDA-MB-231; assay: Cytotoxicity against human MDA-MB-231 cells assessed as reduction in cell growth at 10000 nM incubated for 24 hrs by FACS analysis; type: cell-based; conditions: mda-mb-231, 24 h, 10 µM
[7] = target: T2, 5'-nucleotidase; assay: Inhibition of CD73 in human MDA-MB-231 cells using [2,8-3H]-AMP as substrate incubated for 25 mins by scintillation counting method; type: cell-based; in short: as §2
[8] = target: T3, 5'-nucleotidase (Rattus norvegicus, UniProt P21588); assay: Inhibition of recombinant rat CD73 expressed in Sf9 cells using [2,8-3H]-AMP as substrate incubated for 25 mins by scintillation counting method; in short: as §2
T3 sequence (P21588 whole entry): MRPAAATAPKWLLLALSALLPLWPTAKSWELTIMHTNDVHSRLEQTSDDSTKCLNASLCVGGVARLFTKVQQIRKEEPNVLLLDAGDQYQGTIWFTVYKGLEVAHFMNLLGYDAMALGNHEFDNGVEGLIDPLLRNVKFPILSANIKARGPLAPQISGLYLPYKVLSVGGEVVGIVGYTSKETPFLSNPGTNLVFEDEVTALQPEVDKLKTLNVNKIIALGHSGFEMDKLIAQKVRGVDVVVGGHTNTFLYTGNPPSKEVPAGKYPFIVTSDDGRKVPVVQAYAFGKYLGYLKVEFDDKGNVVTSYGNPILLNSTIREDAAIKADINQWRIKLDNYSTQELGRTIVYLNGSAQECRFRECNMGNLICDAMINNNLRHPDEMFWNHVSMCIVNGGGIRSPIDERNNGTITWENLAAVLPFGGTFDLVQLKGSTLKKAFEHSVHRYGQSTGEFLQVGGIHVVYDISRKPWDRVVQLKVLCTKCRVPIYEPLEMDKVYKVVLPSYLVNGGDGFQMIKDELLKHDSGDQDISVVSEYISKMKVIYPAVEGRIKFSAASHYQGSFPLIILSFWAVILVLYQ

[9] = Selectivity index, ratio of Ki for rat C-terminal His-tagged CD73 expressed in Sf9 cells to Ki for recombinant human C-terminal His-tagged CD73 (27 to 549 residues) expressed in Sf9 cells
In short: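 Ki values were measured in a radiometric assay with [3H]AMP substrate against rat and human recombinant soluble CD73 expressed in Sf9 insect cells. Residual [3H]AMP was precipitated with lanthanum chloride and removed by filtration, and [3H]adenosine was quantified by liquid scintillation counting. Ki came from full-curve IC50 via Cheng–Prusoff, 3 separate experiments. The ratio is rat Ki over human Ki.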

[10] = target: T4, Ectonucleoside triphosphate diphosphohydrolase 1 (Homo sapiens) (UniProt P49961); assay: Inhibition of human NTPDase 1 expressed in […] cells using ATP as substrate at 50 uM incubated for 5 mins followed by substrate addition and measured after 30 mins by capillary electrophoresis method; type: cell-based
T4 sequence (whole entry): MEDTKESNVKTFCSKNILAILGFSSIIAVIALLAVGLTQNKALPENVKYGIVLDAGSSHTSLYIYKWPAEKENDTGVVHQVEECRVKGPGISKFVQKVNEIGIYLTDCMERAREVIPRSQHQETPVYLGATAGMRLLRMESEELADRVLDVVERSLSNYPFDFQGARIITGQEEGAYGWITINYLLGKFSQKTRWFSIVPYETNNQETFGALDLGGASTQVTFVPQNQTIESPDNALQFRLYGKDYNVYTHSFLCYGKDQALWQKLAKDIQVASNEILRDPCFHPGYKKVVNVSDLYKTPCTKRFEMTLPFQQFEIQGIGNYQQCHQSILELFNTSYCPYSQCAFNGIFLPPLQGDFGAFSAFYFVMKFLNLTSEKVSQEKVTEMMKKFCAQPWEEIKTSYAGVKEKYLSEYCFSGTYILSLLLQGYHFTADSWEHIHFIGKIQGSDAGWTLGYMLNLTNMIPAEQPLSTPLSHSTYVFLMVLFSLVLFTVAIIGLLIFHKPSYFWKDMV

[11] = target: T5, Ectonucleoside triphosphate diphosphohydrolase 2 (Homo sapiens) (UniProt Q9Y5L3); assay: Inhibition of human NTPDase 2 expressed in […] cells using ATP as substrate at 50 uM incubated for 5 mins followed by substrate addition and measured after 30 mins by capillary electrophoresis method; type: cell-based
T5 sequence (whole entry): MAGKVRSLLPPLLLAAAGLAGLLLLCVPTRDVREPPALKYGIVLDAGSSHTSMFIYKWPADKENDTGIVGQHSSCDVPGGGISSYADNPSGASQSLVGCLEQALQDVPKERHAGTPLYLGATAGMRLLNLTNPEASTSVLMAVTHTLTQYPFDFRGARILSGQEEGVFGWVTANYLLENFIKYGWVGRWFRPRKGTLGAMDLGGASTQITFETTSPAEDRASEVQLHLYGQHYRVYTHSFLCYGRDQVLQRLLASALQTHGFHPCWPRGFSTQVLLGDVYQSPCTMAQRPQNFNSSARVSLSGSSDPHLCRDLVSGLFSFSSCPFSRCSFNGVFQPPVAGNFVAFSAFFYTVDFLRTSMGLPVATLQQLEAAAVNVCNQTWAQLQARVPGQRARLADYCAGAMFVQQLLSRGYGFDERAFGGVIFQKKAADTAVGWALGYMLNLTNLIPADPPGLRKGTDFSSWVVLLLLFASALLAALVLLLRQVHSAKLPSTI

[12] = target: T6, Ectonucleoside triphosphate diphosphohydrolase 3 (Homo sapiens) (UniProt O75355); assay: Inhibition of human NTPDase 3 expressed in […] cells using ATP as substrate at 50 uM incubated for 5 mins followed by substrate addition and measured after 30 mins by capillary electrophoresis method; type: cell-based
T6 sequence (whole entry): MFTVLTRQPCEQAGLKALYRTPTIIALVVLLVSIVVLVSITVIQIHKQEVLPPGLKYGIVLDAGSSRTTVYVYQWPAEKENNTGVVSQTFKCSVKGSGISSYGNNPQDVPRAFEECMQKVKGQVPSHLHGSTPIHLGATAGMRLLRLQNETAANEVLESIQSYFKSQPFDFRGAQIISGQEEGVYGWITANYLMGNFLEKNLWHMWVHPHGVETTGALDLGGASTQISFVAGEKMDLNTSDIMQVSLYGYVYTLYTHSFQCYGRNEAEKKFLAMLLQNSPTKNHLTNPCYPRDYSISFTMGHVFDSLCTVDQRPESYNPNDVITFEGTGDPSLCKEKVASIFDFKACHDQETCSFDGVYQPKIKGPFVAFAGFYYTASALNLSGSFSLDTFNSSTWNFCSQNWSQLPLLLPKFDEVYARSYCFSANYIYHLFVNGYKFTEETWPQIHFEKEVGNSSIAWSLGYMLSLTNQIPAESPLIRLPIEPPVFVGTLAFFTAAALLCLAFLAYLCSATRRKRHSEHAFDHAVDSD

[13] = target: T7, Ectonucleoside triphosphate diphosphohydrolase 8 (Homo sapiens) (UniProt Q5MY95); assay: Inhibition of human NTPDase 8 expressed in […] cells using ATP as substrate at 50 uM incubated for 5 mins followed by substrate addition and measured after 30 mins by capillary electrophoresis method; type: cell-based
T7 sequence (whole entry): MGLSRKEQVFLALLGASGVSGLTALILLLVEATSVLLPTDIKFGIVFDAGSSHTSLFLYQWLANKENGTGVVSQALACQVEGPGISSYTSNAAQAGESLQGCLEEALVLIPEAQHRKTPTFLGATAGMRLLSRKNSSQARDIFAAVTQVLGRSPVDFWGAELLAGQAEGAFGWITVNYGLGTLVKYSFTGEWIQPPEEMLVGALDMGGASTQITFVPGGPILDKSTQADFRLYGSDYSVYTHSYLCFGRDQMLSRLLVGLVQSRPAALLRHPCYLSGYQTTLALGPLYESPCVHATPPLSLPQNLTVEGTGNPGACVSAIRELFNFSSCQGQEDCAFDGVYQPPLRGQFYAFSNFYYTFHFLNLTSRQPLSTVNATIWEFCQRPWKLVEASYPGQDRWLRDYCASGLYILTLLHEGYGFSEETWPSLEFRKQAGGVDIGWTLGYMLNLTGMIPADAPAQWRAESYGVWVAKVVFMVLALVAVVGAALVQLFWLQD

[14] = target: P2Y purinoceptor 12 (Homo sapiens) (UniProt Q9H244); assay: Effect on human P2Y12 expressed in […] cells assessed as beta arrestin recruitment at 10 uM by beta-arrestin assay; type: functional, cell-based; conditions: CHO-K1
Sequence of P2Y purinoceptor 12 (Homo sapiens) (Q9H244 whole entry): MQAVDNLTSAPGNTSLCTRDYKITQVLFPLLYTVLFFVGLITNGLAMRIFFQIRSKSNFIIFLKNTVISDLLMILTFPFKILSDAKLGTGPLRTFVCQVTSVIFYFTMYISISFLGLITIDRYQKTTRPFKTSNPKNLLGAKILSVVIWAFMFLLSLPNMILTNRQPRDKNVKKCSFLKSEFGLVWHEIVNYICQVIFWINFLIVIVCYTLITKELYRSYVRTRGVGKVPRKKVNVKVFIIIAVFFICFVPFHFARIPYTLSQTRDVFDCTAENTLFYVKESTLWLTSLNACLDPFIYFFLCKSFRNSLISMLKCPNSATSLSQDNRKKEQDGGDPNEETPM

[15] = Metabolic stability in human liver microsomes assessed as intrinsic clearance measured for 60 mins; type: ADME, Microsome; conditions: read-out: CLH
In short: (§3)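 Stability of the probe tested by incubation with human liver microsomes. Intrinsic clearance expressed per mg microsomal protein; half-life derived from the clearance.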

[16] = Metabolic stability in human liver microsomes assessed as half life measured for 60 mins; type: ADME, Microsome; in short: as §3

Structure (SMILES) | inhibition [1] | pKi [2] | inhibition [3] | Activity [4] | Activity [5] | Activity [6] | pKi [7] | pKi [8] | Ratio Ki [9] | inhibition [10] | inhibition [11] | inhibition [12] | inhibition [13] | Activity [14] | microsomal CLint [15] [µL/min/mg] | half-life [16] [min]
O=C(NCCOCCOCCNC(=O)c1ccc2c(c1)C1(OC2=O)c2ccc(O)cc2Oc2cc(O)ccc21)c1ccc(CNc2ncnc3c2ncn3[C@@H]2O[C@H](COP(=O)(O)CP(=O)(O)O)[C@@H](O)[C@H]2O)cc1 | Active | 7.90 | Active | Non-Toxic | Non-Toxic | Non-Toxic | – | – | – | – | – | – | – | – | – | –
O=C(NCCCCCCNC(=O)c1ccc2c(c1)C1(OC2=O)c2ccc(O)cc2Oc2cc(O)ccc21)c1ccc(CNc2ncnc3c2ncn3[C@@H]2O[C@H](COP(=O)(O)CP(=O)(O)O)[C@@H](O)[C@H]2O)cc1 | Active | 8.53 | Active | Non-Toxic | Non-Toxic | Non-Toxic | 8.34 | 7.59 | 8 | inactive | inactive | inactive | inactive | inactive | 12 | 116
